Measurements published in ChEMBL document CHEMBL1150814, “Schizanrins [corrected] B, C, D, and E, four new lignans from Kadsura matsudai and their antihepatitis activities” (J Nat Prod, 2001).
≈ marks a conversion by molar mass, not a printed value. Calls of active or inactive are those of the source. No cut-off for these calls is given here.

What was measured:
[1] = system: Human immunodeficiency virus; experiment: Antiviral activity against HIV replication in human H9 lymphocytes; assay type: functional, organism-based
Hepatitis B virus [2] = experiment: Antiviral activity against Hepatitis B virus infected in human MS-G2 cells assessed as inhibition of surface antigen secretion at 20 ug/ml after 3 days by ELISA; assay type: functional
Method in brief: (§1)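 MS-G2 cells (HepG2 transfected with two copies of HBV genome, secreting virus) grown in RPMI-1640 with 10% fetal calf serum at 37 °C, 5% CO2. Seeded 3 × 10^5 cells/well, attached overnight, then given compound in DMSO (1, 5, 10, 20 μg/mL; DMSO ≤2.5 μL/mL; DMSO-only control). Media collected at 3 days. HBsAg and HBeAg measured by ELISA at 490 nm. % inhibition taken relative to control.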

Hepatitis B virus [3] = experiment: Antiviral activity against Hepatitis B virus infected in human MS-G2 cells assessed as inhibition of surface antigen secretion at 10 ug/ml after 3 days by ELISA; assay type: functional; parameters: scale not given: the % may be the effect or the level left; method in brief: as §1
Hepatitis B virus [4] = experiment: Antiviral activity against Hepatitis B virus infected in human MS-G2 cells assessed as inhibition of early antigen secretion at 20 ug/ml after 3 days by ELISA; assay type: functional; method in brief: as §1
Hepatitis B virus [5] = experiment: Antiviral activity against Hepatitis B virus infected in human MS-G2 cells assessed as inhibition of early antigen secretion at 10 ug/ml after 3 days by ELISA; assay type: functional; parameters: scale not given: the % may be the effect or the level left; method in brief: as §1
[6] = Cytotoxicity against human MS-G2 cells at 10 ug/ml by AST method; assay type: cell-based
Method in brief: (§2)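 Cell damage in compound-treated MS-G2 cultures was measured by aspartate transaminase (AST) kit. AST above 25 IU/L was taken as indicating cell damage or lysis.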

[7] = Cytotoxicity against human MS-G2 cells at 20 ug/ml by AST method; assay type: cell-based; method in brief: as §2
H9 = experiment: Cytotoxicity against human H9 cells; assay type: cell-based

Structure (SMILES)	Activity [1]	Activity (Hepatitis B virus [2])	Activity (Hepatitis B virus [3]) [%]	Activity (Hepatitis B virus [4])	Activity (Hepatitis B virus [5]) [%]	Activity [6] [IU/L]	Activity [7] [IU/L]	IC50 (H9) [µg/mL]
CC=C(C)C(=O)O[C@@H]1c2cc3c(c(O)c2-c2c(cc(OC)c(OC)c2OC)C[C@@H](C)[C@H]1C)OCO3	inactive	Toxic	<25	Toxic	25.8	16.8	47.8	–
COC1=C(OC)C(=O)[C@]23COc4c5c(cc(c42)[C@H](OC(=O)/C=C/c2ccccc2)[C@H](C)[C@H](C)CC3=C1)OCO5 [SCHIARISANRIN D]	–	<25%	<25	42.9%	27	20.1	22	–
CCC(C)C(=O)O[C@@H]1c2cc3c(c(O)c2-c2c(cc(OC)c(OC)c2OC)C[C@@H](C)[C@H]1C)OCO3 (stereo partly specified) [SCHIZARIN B]	inactive	54.9%	42.6	42.1%	40.7	17.6	15.5	–
CCCCCC(=O)O[C@@H]1c2cc3c(c(O)c2-c2c(cc(OC)c(OC)c2OC)C[C@@H](C)[C@H]1C)OCO3 [SCHIZARIN C]	inactive	Toxic	<25	Toxic	<25	16	35.9	–
COc1cc2c(c(OC)c1OC)-c1c(cc3c(c1O)OCO3)[C@@H](OC(=O)c1ccccc1)[C@H](C)[C@H](C)C2 [SCHIZARIN E]	inactive	Toxic	<25	Toxic	31.8	20.2	44.3	2.08 (≈ 4.11 µM)
CCC(C)C(=O)O[C@H]1c2cc3c(c4c2C(C(=O)C(=O)OC)(CO4)/C(=C\C(=O)OC)C[C@@H](C)[C@H]1C)OCO3 (stereo partly specified) [TAIWANSCHIRIN A]	–	<25%	<25	43%	<25	14.1	14.8	–
